Results on 1 compound are retold here after ChEMBL document CHEMBL4196173, “Stabilized β-Hairpin Peptide Inhibits Insulin Degrading Enzyme” (J Med Chem, 2018).

Calls of active or inactive are those of the source. The calls are words filed in the database; no cut-off is given here.

Data set [1] relates to Mus musculus. Nature of the data set: Effect on glucose levels in lean C57BL/6J mouse at 80 mg/kg, ip administered 30 min prior to glucose stimulation measured up to 120 min […]. The data set is classed as ADME, organism-based. Conditions: in vivo.
Data set [2] addresses Insulin-degrading enzyme (Homo sapiens) (UniProt P14735). Nature of the data set: Inhibition of IDE (unknown origin)-mediated FITC-insulin degradation in rat skeletal muscle cells at 100 uM after 10 mins at 310 K by DAPI-staining based fluorescent inverted microscopic imaging analysis. The data set is classed as cell-based. In a few lines: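 Rat skeletal muscle cells on coverslips were given 100 nM wild-type IDE and 100 μM peptide for 10 min at 310 K, then FITC-insulin for a further 10 min. Cells were washed, fixed in 4% paraformaldehyde, stained with DAPI and imaged by fluorescent inverted microscopy. Repeated three times.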

Data set [3] deals with Mus musculus. Nature of the data set: Hypoglycemic activity in lean C57BL/6J mouse at 80 mg/kg, ip administered 30 min prior to insulin injection measured up to 75 mins post insulin injection by ITT. The format is functional, organism-based. Summed up: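 Lean male mice were fasted 6 h, then given 80 mg kg−1 i.p. or PBS (n = 6) 30 min before subcutaneous insulin (0.25 U kg−1 in saline). Tail blood glucose was read at −30 to 75 min. Mean ± SEM, two-tailed t test, repeated three times.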

Data set [4] can be described thus: Drug uptake in human HeLa cells at 5 uM using FITC-labeled compound after 2 hrs at 310 K by DAPI-staining based confocal microscopy. The data set is classed as ADME, cell-based.
Data set [5] can be described thus: Absolute bioavailability in lean C57BL/6J mouse at 100 mg/kg, ip by LC-MS analysis. The format is ADME, organism-based. Conditions: in vivo. Summed up: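 Mice received the peptide by orbital i.v. injection (taken as 100%) or by i.p. injection. Plasma was sampled from 20 min to 43 h, TCA-precipitated and analysed by LC–MS. Fabc% = (AUCip × Div)/(AUCiv × Dip) × 100%. Two independent experiments.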

Data set [6] deals with Mus musculus. Nature of the data set: Toxicity in lean C57BL/6J mouse assessed as behavioral changes at 80 mg/kg, ip. The format is organism-based. To be noted: in vivo. In a few lines:
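Male lean C57BL/6J mice (13–15 weeks) received 80 mg kg−1 i.p. or PBS vehicle (n = 6 each). Behaviour and body weight were monitored.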

In data set [7] the test system is Mus musculus. Briefly: Anti-diabetic activity in DIO C57BL/6J mouse model assessed as reduction in glucose levels at 80 mg/kg, ip administered 30 min prior to glucose stimulation […] by GTT. The format is functional, organism-based.
The next data set relates to HeLa. Briefly: Cytotoxicity against human HeLa cells assessed as reduction in cell viability at <300 uM after 24 hrs at 310 K by MTT assay. The data set is classed as cell-based. Summed up: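 HeLa cells were grown overnight in DMEM with 10% FBS, then exposed to serial dilutions starting at 300 μM in medium with 5% FBS for 24 h at 310 K under 5% CO2. MTT was added for a further 4 h and formazan absorbance read at 490 nm. Three independent experiments in duplicate.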

The nature of data set [8]: Tmax in lean C57BL/6J mouse at 100 mg/kg, ip by LC-MS analysis. The format is ADME, organism-based. Conditions: in vivo. Summed up:
(§1)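 Male lean C57BL/6J mice, 13–15 weeks old, given one i.p. dose of 100 mg kg−1 (n = 5). Tail or eye-socket blood was taken from 20 min to 43 h and spun to plasma. 30 μL plasma was mixed with 100 μL 10% TCA in H2O/CH3CN (1:1) and chilled at 277 K for 15 min. After centrifugation the peptide left in the supernatant was quantified by LC–MS. Two independent experiments.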

The test system of data set [9] is Mus musculus. Nature of the data set: Induction of insulin levels in lean C57BL/6J mouse at 80 mg/kg, ip after 30 to 120 mins post injection by ELISA. The format is functional, organism-based. Summed up:
(§2)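 Male lean C57BL/6J mice received 80 mg kg−1 i.p. (n = 5) or PBS. At 30 or 120 min, heparinized blood was taken from tail or eye socket and spun to plasma. Insulin (5 μL plasma), C-peptide, glucagon, beta-endorphin and TNF alpha (10 μL each) were measured by ultrasensitive ELISA. Mean ± SEM, two-tailed t test.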

A short description of data set [10]: Drug uptake in brain parenchyma of lean C57BL/6J mouse at 40 mg/kg, iv using cy5-labeled compound by two-photon microscopic analysis. Conditions: in vivo.
Data set [11] relates to Mus musculus. Nature of the data set: Induction of glucagon levels in lean C57BL/6J mouse at 80 mg/kg, ip after 30 to 120 mins post injection by ELISA. The format is functional, organism-based. In a few lines: as §2
Data set [12] in a line: Drug uptake in human HeLa cells at 5 uM using FITC-labeled compound after 2 hrs at 310 K by trypan blue-fluorescence based FACS analysis. The data set is classed as ADME, cell-based. Summed up:
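HeLa cells were grown overnight in DMEM with 10% FBS, then given 5 μM FITC-labelled peptide in FBS-free medium for 2 h at 310 K. Cells were washed with PBS and 0.4% trypan blue, trypsinized and washed. Mean fluorescence was measured by flow cytometry with gated cell counts. Three independent experiments.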

For data set [13], the system named is Mus musculus. Briefly: Effect on basal TNFalpha levels in lean C57BL/6J mouse at 80 mg/kg, ip after 30 to 120 mins post injection by ELISA. The data set is classed as ADME, organism-based. To be noted: in vivo. In a few lines: as §2
Data set [14] is described as follows: Selectivity ratio of IC50 for ECE-1 (unknown origin) to IC50 for mouse His-tagged IDE (42 to 1019 residues).
Data set [15] has as its system Mus musculus. Briefly: Effect on amyloid beta (1-40) levels in lean C57BL/6J mouse brain at 80 mg/kg, ip administered per another day measured after 4 hrs to 11 days post injection by ELISA. The format is ADME, organism-based. To be noted: in vivo. Summed up:
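Male lean C57BL/6J mice received 80 mg kg−1 i.p. every other day (n = 5) or PBS vehicle. Brains (~350 mg) were Dounce-homogenized in PBS with 1 mM PMSF and spun at 13,000 rpm for 30 min at 277 K. Supernatant Aβ(1–40) was measured by ELISA at 4 h, 24 h, 7 days and 11 days. Mean ± SEM, two-tailed t test.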

Data set [16] is described as follows: Selectivity ratio of IC50 for ACE (unknown origin) to IC50 for mouse His-tagged IDE (42 to 1019 residues).
Data set [17] in a line: Drug uptake in brain parenchyma of lean C57BL/6J mouse at 80 mg/kg, iv using FITC-labeled compound by two-photon microscopic analysis. Conditions: in vivo.
Data set [18] deals with Insulin-degrading enzyme (Homo sapiens) (UniProt P14735). Briefly: Inhibition of IDE (unknown origin) assessed as potentiation of insulin-induced AKT phosphorylation in rat skeletal muscle cells at 100 uM preincubated up to 12 hrs followed by insulin addition and measured after 10 mins by Western blot analysis. The format is cell-based. Summed up: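 Rat skeletal muscle cells were treated with 100 nM IDE plus peptide, for 10 min or at time points up to 24 h with 100 μM. Insulin (10 nM) was then added for 10 min. RIPA lysates were run on 10% SDS-PAGE and blotted for pAKT and AKT with GAPDH as loading control. Densitometry on three regions, two-tailed t test.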
Chain of Insulin-degrading enzyme (Homo sapiens) (P14735 whole entry): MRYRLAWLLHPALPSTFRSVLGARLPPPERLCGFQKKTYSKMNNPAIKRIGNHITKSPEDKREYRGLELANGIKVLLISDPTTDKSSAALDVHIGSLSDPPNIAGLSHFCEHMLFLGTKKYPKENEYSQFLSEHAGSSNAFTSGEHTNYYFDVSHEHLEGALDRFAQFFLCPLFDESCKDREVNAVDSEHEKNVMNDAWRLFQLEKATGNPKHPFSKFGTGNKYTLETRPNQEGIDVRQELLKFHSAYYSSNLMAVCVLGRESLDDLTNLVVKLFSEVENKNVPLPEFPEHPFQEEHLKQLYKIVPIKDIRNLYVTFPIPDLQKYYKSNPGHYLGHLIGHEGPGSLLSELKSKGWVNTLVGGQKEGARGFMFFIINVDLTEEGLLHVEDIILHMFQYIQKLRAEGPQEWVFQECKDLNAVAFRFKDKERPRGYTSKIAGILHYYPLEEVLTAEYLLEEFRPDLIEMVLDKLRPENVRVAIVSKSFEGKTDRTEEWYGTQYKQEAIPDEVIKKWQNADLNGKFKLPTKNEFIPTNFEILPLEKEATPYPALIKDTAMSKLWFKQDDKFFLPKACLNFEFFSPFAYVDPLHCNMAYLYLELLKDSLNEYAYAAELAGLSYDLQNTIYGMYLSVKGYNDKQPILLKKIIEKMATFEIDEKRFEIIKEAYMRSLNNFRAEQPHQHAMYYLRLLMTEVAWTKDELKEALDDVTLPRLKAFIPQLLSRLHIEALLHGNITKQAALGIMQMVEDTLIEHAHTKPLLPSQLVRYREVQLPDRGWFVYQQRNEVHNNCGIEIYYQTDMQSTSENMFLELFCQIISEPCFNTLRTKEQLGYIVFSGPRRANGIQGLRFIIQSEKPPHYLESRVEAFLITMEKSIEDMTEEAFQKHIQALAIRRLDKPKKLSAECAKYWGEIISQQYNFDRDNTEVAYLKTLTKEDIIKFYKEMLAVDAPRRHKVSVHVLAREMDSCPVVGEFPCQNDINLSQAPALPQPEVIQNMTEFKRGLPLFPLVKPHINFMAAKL

Data set [19] in a line: Cmax in lean C57BL/6J mouse at 100 mg/kg, ip by LC-MS analysis. The format is ADME, organism-based. Also on record: dose 100 mg/kg, route intraperitoneal. Conditions: in vivo. In a few lines: as §1

With `CC(=O)N[C@@H](CCC(=O)O)C(=O)N[C@@H](Cc1c[nH]c2ccccc12)C(=O)N[C@@H](CCCNC(=N)N)C(=O)N[C@@H](Cc1ccccc1)C(=O)N[C@H]1CC(=O)NC[C@@H](C(=O)N[C@@H](CC(C)C)C(=O)N[C@@H](Cc2ccc(O)cc2)C(=O)N[C@@H](CC(C)C)C(=O)N[C@H](C(=O)N[C@@H](CS)C(=O)NCC(N)=O)C(C)C)NC(=O)[C@H](CCC(=O)O)NC(=O)[C@@H]2CCCN2C(=O)[C@H]2CCCN2C(=O)CNC1=O`, the Activity entry with Mus musculus [1], with Mus musculus [6], with HeLa, with Mus musculus [13] and with Mus musculus [15] was “Non-Toxic” each time. For the same compound, the inhibition entry in [2] and in data set [18] was “Active” throughout. Moreover, the result with Mus musculus [3], in the data set on Mus musculus [7], in the data set with Mus musculus [9] and with Mus musculus [11] was Active. The Drug uptake result is reported as “Active” in data set [4], “Not Active” in [10], “Active” in data set [12] and “Not Active” in [17]. In data set [5], this compound registered a bioavailability of 83.5%. Besides, the time to peak (Tmax) in data set [8] stood at 1.4 h. For the same compound, the Ratio IC50 in data set [14] and in data set [16] was over 1000 each time. Further, the peak level in data set [19] (Cmax) was 619 µg/mL.
